Active and inactive are the calls of the source. The rule behind the calls is not given here.
Columns and labels:
[1] = target: T1, 26S proteasome (Homo sapiens) (UniProt Q99460+P49721+P20618+P28074+P28062+P28065+P28072+O00487+P25786+P25787+P25788+P25789+P28066+P60900+O14818+Q8TAA3+P40306+A5LHX3+P49720+P28070+Q99436+Q16186+P35998+P62191+P43686+P62333+P17980+P62195+Q13200+O43242+O00232+O00231+Q15008+P51665+Q9UNM6+P55036+P48556+P60896); test: Inhibition of 26S proteosome in human Hep3B cells grown under in normoxic condition for 4 hrs assessed as downregulation of HIF1alpha level at 10 uM added together with cycloheximide and measured after up 45 mins post dose by Western blot analysis; type: cell-based
Procedure, shortened: (§1)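 Hep3B cells kept under normoxia or hypoxia for 4 h, then cycloheximide (10 μM) and compound (10 μM) added to the medium; HIF-1α level detected by Western blot at 0, 15, 30 or 45 min after cycloheximide.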

[2] = test system: Hep 3B2; test: Cytotoxicity against human Hep3B cells assessed as reduction in cell viability after 24 hrs in normoxic condition by MTT assay; type: cell-based
Procedure, shortened: (§2)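 Hep3B viability by MTT assay after 24 h compound treatment under normoxia; table values are means, n=3.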

[3] = target: Hypoxia-inducible factor 1-alpha (Homo sapiens) (UniProt Q16665); test: Inhibition of HIF1alpha in human Hep3B cells at 10 uM preincubated with 26S proteosome inhibitor MG132 followed by compound addition and measured after 12 hrs in hypoxic condition by Western blot analysis; type: cell-based
Procedure, shortened: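 Proteasome inhibitor MG-132 (10 μM) added to Hep3B cells 30 min before compound (10 μM), then hypoxia for 12 h; nuclear HIF-1α detected by Western blot.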

[4] = test system: Hep 3B2; test: Downregulation of HIF1alpha mRNA expression in human Hep3B cells up to 10 uM after 12 hrs in normoxic condition by RT-PCR analysis; type: functional, cell-based
Procedure, shortened: (§3)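 Hep3B cells held under normoxia or hypoxia for 12 h with or without indicated compound concentrations; RNA isolated, reverse-transcribed and analysed by RT-PCR for HIF-1α and VEGF, GAPDH as loading control; mean ± SD of three independent experiments.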

[5] = test system: Hep 3B2; test: Effect on TOP1 protein level in human Hep3B cells after 12 hrs in hypoxic condition by Western blot analysis; type: functional, cell-based
Procedure, shortened: (§4)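 HCT116, A549, Hep3B and HeLa cells incubated 12 h under normoxia or hypoxia with or without indicated compound concentrations; nuclear extracts probed for HIF-1α by Western blot, blot reprobed for topoisomerase-I as loading control.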

[6] = test system: HeLa; test: Effect on TOP1 protein level in human HeLa cells after 12 hrs in hypoxic condition by Western blot analysis; type: functional, cell-based; procedure, shortened: as §4
[7] = target: Hypoxia-inducible factor 1-alpha (Homo sapiens) (UniProt Q16665); test: Inhibition of HIF1alpha protein level in human HCT116 cells after 12 hrs in hypoxic condition by Western blot analysis; type: cell-based; procedure, shortened: as §4
[8] = target: Hypoxia-inducible factor 1-alpha (Homo sapiens) (UniProt Q16665); test: Inhibition of HIF1alpha protein level in human Hep3B cells at 10 uM after 12 hrs in hypoxic condition by DAPI-staining based confocal laser scanning microscopic analysis; type: cell-based
Procedure, shortened: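 Hep3B cells given 10 μM compound for 12 h under hypoxia, fixed, stained with anti-HIF-1α (1:100) and Alexa Fluor 488 goat anti-mouse IgG, nuclei counterstained with DAPI; imaged by fluorescence microscopy with 40× objective.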

[9] = target: T1, 26S proteasome (Homo sapiens); test: Inhibition of 26S proteosome in human Hep3B cells grown under in hypoxic condition for 4 hrs assessed as downregulation of HIF1alpha level at 10 uM added together with cycloheximide and measured after up 45 mins post dose by Western blot analysis; type: cell-based; procedure, shortened: as §1
[10] = target: Hypoxia-inducible factor 1-alpha (Homo sapiens) (UniProt Q16665); test: Inhibition of HIF1alpha protein level in human A549 cells after 12 hrs in normoxic condition by Western blot analysis; type: cell-based; procedure, shortened: as §4
[11] = target: Hypoxia-inducible factor 1-alpha (Homo sapiens) (UniProt Q16665); test: Inhibition of HIF1alpha protein level in human HeLa cells after 12 hrs in hypoxic condition by Western blot analysis; type: cell-based; procedure, shortened: as §4
[12] = target: Hypoxia-inducible factor 1-alpha (Homo sapiens) (UniProt Q16665); test: Inhibition of HIF1alpha protein level in human HeLa cells after 12 hrs in normoxic condition by Western blot analysis; type: cell-based; procedure, shortened: as §4
[13] = target: Hypoxia-inducible factor 1-alpha (Homo sapiens) (UniProt Q16665); test: Inhibition of HIF1alpha protein level in human A549 cells after 12 hrs in hypoxic condition by Western blot analysis; type: cell-based; procedure, shortened: as §4
[14] = test system: A549; test: Effect on TOP1 protein level in human A549 cells after 12 hrs in hypoxic condition by Western blot analysis; type: functional, cell-based; procedure, shortened: as §4
[15] = test system: Hep 3B2; test: Anticlonogenic activity against human Hep3B cells after 10 days by crystal violet staining based assay; type: functional, cell-based
Procedure, shortened: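 Hep3B cells exposed to compound at 0, 1, 3 and 10 μM for 12 h, then medium replaced with fresh medium and cells grown 10 d; colony formation imaged.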

[16] = target: Hypoxia-inducible factor 1-alpha (Homo sapiens) (UniProt Q16665); test: Inhibition of HIF1alpha protein level in human Hep3B cells after 12 hrs in normoxic condition by Western blot analysis; type: cell-based; procedure, shortened: as §4
[17] = test system: Hep 3B2; test: Cytotoxicity against human Hep3B cells assessed as reduction in cell viability up to 30 uM after 24 hrs in normoxic condition by MTT assay; type: cell-based; settings: hep 3b2, 24 h; procedure, shortened: as §2
[18] = target: Hypoxia-inducible factor 1-alpha (Homo sapiens) (UniProt Q16665); test: Inhibition of HIF1alpha protein level in human HCT116 cells after 12 hrs in normoxic condition by Western blot analysis; type: cell-based; procedure, shortened: as §4
[19] = test system: HCT-116; test: Effect on TOP1 protein level in human HCT116 cells after 12 hrs in hypoxic condition by Western blot analysis; type: functional, cell-based; procedure, shortened: as §4
[20] = test system: Hep 3B2; test: Downregulation of HIF1alpha mRNA expression in human Hep3B cells up to 10 uM after 12 hrs in hypoxic condition by RT-PCR analysis; type: functional, cell-based; procedure, shortened: as §3
[21] = target: Hypoxia-inducible factor 1-alpha (Homo sapiens) (UniProt Q16665); test: Inhibition of HIFalpha in human Hep3B cells assessed as downregulation of VEGF mRNA expression up to 10 uM after 12 hrs in hypoxic condition by RT-PCR analysis; type: cell-based; procedure, shortened: as §3
[22] = test system: Hep 3B2; test: Antiproliferative activity against human Hep3B cells assessed as reduction in EdU incorporation at 10 uM after 12 hrs in hypoxic condition by DAPI staining based inverted fluorescence microscopic method; type: functional, cell-based
Procedure, shortened: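 Hep3B cells incubated 12 h with or without compound at 10 μM; EdU-labelled replicating cells examined by fluorescence microscopy, DNA counterstained with DAPI; percentage of EdU-positive cells compared with vehicle-treated cells.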

[23] = target: Hypoxia-inducible factor 1-alpha (Homo sapiens) (UniProt Q16665); test: Inhibition of HIF1alpha protein level in human Hep3B cells after 12 hrs in hypoxic condition by Western blot analysis; type: cell-based; procedure, shortened: as §4
[24] = target: Hypoxia-inducible factor 1-alpha (Homo sapiens) (UniProt Q16665); test: Inhibition of HIF1alpha transcriptional activity in human Hep3B cells after 24 hrs in hypoxic condition by HRE-dual luciferase reporter gene assay; type: cell-based
Procedure, shortened: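 Hep3B cells transiently co-transfected with pGL3-HRE-luciferase and pRL-CMV, after 24 h incubated under hypoxia with or without compound; luciferase activity measured after 24 h, ursolic acid as positive control; mean ± SD of three independent experiments.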

Chain of Hypoxia-inducible factor 1-alpha (Homo sapiens) (Q16665 whole entry, looked up): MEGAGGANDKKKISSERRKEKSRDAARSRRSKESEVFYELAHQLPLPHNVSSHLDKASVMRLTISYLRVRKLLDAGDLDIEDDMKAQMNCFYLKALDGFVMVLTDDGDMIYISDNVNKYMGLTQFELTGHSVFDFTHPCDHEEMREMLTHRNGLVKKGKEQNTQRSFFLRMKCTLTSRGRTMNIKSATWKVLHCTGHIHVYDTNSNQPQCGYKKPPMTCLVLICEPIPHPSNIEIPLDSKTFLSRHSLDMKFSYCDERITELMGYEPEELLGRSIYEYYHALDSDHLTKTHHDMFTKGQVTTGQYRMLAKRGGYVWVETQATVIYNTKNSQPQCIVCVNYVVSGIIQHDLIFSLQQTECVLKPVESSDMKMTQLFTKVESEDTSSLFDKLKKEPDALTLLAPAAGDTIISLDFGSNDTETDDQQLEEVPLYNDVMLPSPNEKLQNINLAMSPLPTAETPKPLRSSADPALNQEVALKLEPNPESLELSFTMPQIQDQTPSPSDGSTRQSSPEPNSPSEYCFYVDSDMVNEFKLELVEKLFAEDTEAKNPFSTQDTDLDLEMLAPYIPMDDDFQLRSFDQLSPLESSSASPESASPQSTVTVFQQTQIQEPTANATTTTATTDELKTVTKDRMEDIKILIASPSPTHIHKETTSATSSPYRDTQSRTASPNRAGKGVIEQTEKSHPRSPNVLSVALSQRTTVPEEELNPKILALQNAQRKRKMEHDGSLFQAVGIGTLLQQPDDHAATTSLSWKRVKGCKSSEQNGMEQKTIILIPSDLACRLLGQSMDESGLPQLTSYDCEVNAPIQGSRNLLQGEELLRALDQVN

inhibition [1]: inactive
inhibition [3]: Active
inhibition [7]: Dose-dependent effect
inhibition [8]: Active
inhibition [9]: inactive
inhibition [10]: inactive
inhibition [11]: Dose-dependent effect
inhibition [12]: inactive
inhibition [13]: Dose-dependent effect
inhibition [16]: inactive
inhibition [18]: inactive
inhibition [21]: Active
inhibition [23]: Dose-dependent effect
inhibition [24]: Dose-dependent effect
SMILES: C[C@H]1[C@H](C)CC[C@]2(C(=O)O)CC[C@]3(C)C(=CC[C@@H]4[C@@]5(C)CC(=C\c6ccc(Cl)cc6)/C(=N\NC(=N)N)C(C)(C)[C@@H]5CC[C@]43C)[C@H]12
IC50 [2]: > 100 µM
Activity [4]: inactive
Activity [5]: inactive
Activity [6]: inactive
Activity [14]: inactive
Activity [15]: Dose-dependent effect
Activity [17]: Non-Toxic
Activity [19]: inactive
Activity [20]: inactive
Activity [22]: Active
